Drawing on ChEMBL document CHEMBL1131742, “Design of scytalone dehydratase inhibitors as rice blast fungicides: derivatives of norephedrine” (Bioorg Med Chem Lett, 1999), this text covers ED90 and Ki for 15 molecules.

The test system of one test is rice. In words: Concentration that affords 90% control of blast disease on rice plants in greenhouse assay. The test is classed as functional. An outline of the steps:
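Foliar greenhouse test on rice plants against blast disease; compounds applied over a range of concentrations, and the concentration giving 90% disease control was derived from the dose-response data.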

The target in a further test is T1, Scytalone dehydratase (Magnaporthe oryzae (strain 70-15 / FGSC 8958) (Rice blast fungus)(Pyricularia oryzae), UniProt P56221).
T1 sequence (P56221 whole entry): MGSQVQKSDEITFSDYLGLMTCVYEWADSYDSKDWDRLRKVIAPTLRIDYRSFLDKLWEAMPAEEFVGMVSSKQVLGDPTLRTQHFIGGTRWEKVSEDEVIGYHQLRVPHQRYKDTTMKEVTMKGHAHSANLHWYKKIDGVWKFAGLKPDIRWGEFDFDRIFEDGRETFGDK
Details: species or system Pyricularia grisea.

Usually Ki stands for a measure of affinity in units of concentration, obtained from inhibition or displacement.

SMILES strings stand for the structures. Converted amounts (≈) assume the structure as drawn.

`C[C@@H](NC(=O)C(C#N)C1CC1)[C@@H](Oc1cc(F)ccc1F)c1ccccc1` (stereo partly drawn) yielded an ED90 in the test on rice of 2 µg/mL (≈ 5.4 µM). In addition, at Scytalone dehydratase, the Ki worked out at 0.014 nM. The corresponding values for `CCC(C#N)C(=O)N[C@H](C)COc1cc(F)ccc1F` (stereo partly drawn) are more than 200 µg/mL and 5.5 nM. In the test on rice, `C[C@@H](NC(=O)C(C#N)C(C)(C)C)[C@@H](Oc1ccccc1C#N)c1ccccc1` (stereo partly drawn) returned an ED90 of 200 µg/mL (≈ 533 µM). Also, the Ki at Scytalone dehydratase turned out to be 0.14 nM. The corresponding values for `CCC(C#N)C(=O)N[C@H](C)[C@@H](Oc1cc(F)ccc1C#N)c1ccccc1` (stereo partly drawn) are 50 µg/mL (≈ 137 µM) and 0.021 nM.

The molecule `C[C@H](COc1cc(F)ccc1F)NC(=O)C(C#N)C(C)(C)C` (stereo partly drawn) came in with an ED90 in the test with rice of 6 µg/mL (≈ 19.3 µM). Regarding `CC(C)C(C#N)C(=O)N[C@H](C)[C@@H](Oc1cc(F)ccc1C#N)c1ccccc1` (stereo partly drawn), the ED90 with rice stood at 25 µg/mL (≈ 65.9 µM). The molecule also gave a Ki at Scytalone dehydratase of 0.034 nM.

Regarding `CC(C)C(C#N)C(=O)N[C@H](C)COc1cc(F)ccc1F` (stereo partly drawn), the ED90 in the test with rice worked out at 10 µg/mL (≈ 33.7 µM). At Scytalone dehydratase, this molecule had a Ki of 0.27 nM. `CC(C)C(C#N)C(=O)N[C@H](C)[C@@H](Oc1ccccc1C#N)c1ccccc1` (stereo partly drawn) showed an ED90 with rice of 25 µg/mL (≈ 69.2 µM). This molecule returned a Ki on Scytalone dehydratase of 0.038 nM. The corresponding values for `CC(C)C(C#N)C(=O)N[C@H](C)[C@@H](Oc1cc(F)ccc1F)c1ccccc1` (stereo partly drawn) are 100 µg/mL (≈ 269 µM) and 0.076 nM.

In the test on rice, `CCC(C#N)C(=O)N[C@H](C)[C@@H](Oc1ccccc1C#N)c1ccccc1` (stereo partly drawn) gave an ED90 of 10 µg/mL (≈ 28.8 µM). The same molecule returned a Ki at Scytalone dehydratase of 0.07 nM.

As for `CCC(C#N)C(=O)N[C@H](C)[C@@H](Oc1cc(F)ccc1F)c1ccccc1` (stereo partly drawn), in the test with rice, the ED90 was 2 µg/mL (≈ 5.58 µM). The inhibitory constant (Ki) on Scytalone dehydratase was determined as 0.02 nM. The corresponding values for `CCC(C#N)C(=O)N[C@H](C)[C@@H](Oc1cc(Br)ccc1C#N)c1ccccc1` (stereo partly drawn) are 50 µg/mL (≈ 117 µM) and 0.034 nM. The molecule `C[C@H](COc1cc(F)ccc1F)NC(=O)C(C#N)C1CC1` (stereo partly drawn) gave an ED90 with rice of 50 µg/mL (≈ 170 µM). On Scytalone dehydratase, affinity was put at a Ki of 1.1 nM. Turning to `C[C@H](COc1cc(F)ccc1F)NC(=O)[C@H](C#N)C(C)(C)C`, at Scytalone dehydratase, the Ki turned out to be 0.02 nM. This counts as picomolar.

Molecule `CCC(C#N)C(=O)N[C@H](C)[C@@H](Oc1cc(Cl)ccc1C#N)c1ccccc1` (stereo partly drawn) yielded an ED90 in the test on rice of 10 µg/mL (≈ 26.2 µM). Moreover, the Ki at Scytalone dehydratase came out at 0.031 nM.
